# Reference: ChEMBL document CHEMBL1817606, “3-benzhydryl-4-piperidones as novel neurokinin-1 receptor antagonists and their efficient synthesis” (Bioorg Med Chem, 2011)
# Activity calls are given as the source filed them. The rule behind the calls is not given here.
# System: Cavia porcellus
# Assay: Inhibition of capsaicin-induced plasma extravasation in trachea of po dosed guinea pig
# Format: functional, organism-based
# Conditions: not given
row,Structure (SMILES),inhibition
1,COc1ccc(Br)cc1CN1CCC(=O)C(C(c2ccc(F)cc2)c2ccc(F)cc2)C1 (racemic) [listing 1 of 2 here],inactive
2,COc1ccc(C(C)C)cc1CN1CCC(=O)C(C(c2ccccc2)c2ccccc2)C1 (racemic),inactive
3,COc1ccc(NS(C)(=O)=O)cc1CN1CCC(=O)C(C(c2ccccc2)c2ccccc2)C1 (racemic),inactive
4,COc1ccc(OC(F)(F)F)cc1CN1CCC(=O)C(C(c2ccccc2)c2ccccc2)C1 (racemic),inactive

# Molecular target: T1, Substance-P receptor (Homo sapiens, UniProt P25103)
# T1 sequence (P25103 whole entry): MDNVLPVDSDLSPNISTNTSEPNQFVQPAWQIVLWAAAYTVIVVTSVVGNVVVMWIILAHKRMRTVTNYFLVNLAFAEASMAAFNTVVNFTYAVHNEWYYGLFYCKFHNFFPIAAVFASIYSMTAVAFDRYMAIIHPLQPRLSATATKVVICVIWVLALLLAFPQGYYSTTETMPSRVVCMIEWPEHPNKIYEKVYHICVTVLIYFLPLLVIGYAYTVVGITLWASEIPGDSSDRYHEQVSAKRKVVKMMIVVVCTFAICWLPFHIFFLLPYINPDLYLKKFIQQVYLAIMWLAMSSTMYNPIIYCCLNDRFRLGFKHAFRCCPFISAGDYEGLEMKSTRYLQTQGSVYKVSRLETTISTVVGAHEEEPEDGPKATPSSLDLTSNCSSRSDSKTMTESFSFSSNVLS
# Assay: Displacement of [125I]BH-SP from human tachykinin NK1 receptor expressed in IM9 cells at 10^-7 M after 30 mins by scintillation counting
# Format: cell-based
# Conditions: IM-9
row,Structure (SMILES),inhibition
1,O=C1CCN(Cc2ccccc2)CC1=C(c1ccccc1)c1ccccc1,-2%
2,O=C1CCN(Cc2ccccc2)CC1C(c1ccccc1)c1ccccc1 (racemic),81.7%
3,O=C1CCN(Cc2ccccc2)CC1C(c1ccc(F)cc1)c1ccc(F)cc1 (racemic),81.7%
4,O=C1CCN(Cc2ccccc2)CC1C(c1ccc(Cl)cc1)c1ccc(Cl)cc1 (racemic),81.7%
5,O=C1CCN(CCc2ccccc2)CC1C(c1ccccc1)c1ccccc1 (racemic),54.3%
6,O=C1CCN(Cc2cc(C(F)(F)F)cc(C(F)(F)F)c2)CC1C(c1ccc(F)cc1)c1ccc(F)cc1 (racemic),32.9%
7,O=C1CCN(Cc2ccccc2)CC1C1c2ccccc2C=Cc2ccccc21 (racemic),31.1%
8,O=C1CCN(Cc2ccccc2)CC1C1c2ccccc2Oc2ccccc21 (racemic),29.8%
9,O=C1CCNCC1C(c1ccccc1)c1ccccc1 (racemic),17.6%
10,O=C1CN(Cc2ccccc2)CC1C(c1ccccc1)c1ccccc1 (racemic),-0.6%
11,O=C1CN(Cc2ccccc2)CCC1C(c1ccccc1)c1ccccc1 (racemic),9.7%

# System: Cavia porcellus
# Assay: Inhibition of capsaicin-induced plasma extravasation in trachea of iv dosed guinea pig
# Format: functional, organism-based
# Conditions: not given
row,Structure (SMILES),inhibition
1,COc1ccc(Br)cc1CN1CCC(=O)C(C(c2ccc(F)cc2)c2ccc(F)cc2)C1 (racemic) [listing 1 of 2 here],inactive
2,COc1ccc(C(C)C)cc1CN1CCC(=O)C(C(c2ccccc2)c2ccccc2)C1 (racemic),inactive
3,COc1ccc(NS(C)(=O)=O)cc1CN1CCC(=O)C(C(c2ccccc2)c2ccccc2)C1 (racemic),inactive
4,COc1ccc(OC(F)(F)F)cc1CN1CCC(=O)C(C(c2ccccc2)c2ccccc2)C1 (racemic),inactive

# Molecular target: T1, Substance-P receptor
# Assay: Displacement of [125I]BH-SP from human tachykinin NK1 receptor expressed in IM9 cells after 30 mins by scintillation counting
# Format: cell-based, IM-9
# Conditions: not given
# Procedure, shortened: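 Membranes from IM-9 cells grown 3 days, homogenized in 50 mM Tris-HCl pH 7.4 with NaCl, KCl, EDTA and protease inhibitors, spun at 40,000g for 20 min, then resuspended in a Tris buffer with 0.02% BSA and 3 mM MnCl2. Nonspecific binding was defined with 2 × 10^-6 M SP. Bound ligand was collected on GF/C filters, washed three times and counted.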
row,Structure (SMILES),IC50
1,O=C1CCN(Cc2ccccc2)CC1C(c1ccccc1)c1ccccc1 (racemic),97 nM
2,O=C1CCN(Cc2ccccc2)CC1C(c1ccc(F)cc1)c1ccc(F)cc1 (racemic),97 nM
3,O=C1CCN(Cc2ccccc2)CC1C(c1ccc(Cl)cc1)c1ccc(Cl)cc1 (racemic),97 nM
4,O=C1CCN(Cc2ccccc2O)CC1C(c1ccc(F)cc1)c1ccc(F)cc1 (racemic),280 nM
5,COc1ccccc1CN1CCC(=O)C(C(c2ccc(F)cc2)c2ccc(F)cc2)C1 (racemic),6.6 nM
6,COc1cccc(CN2CCC(=O)C(C(c3ccc(F)cc3)c3ccc(F)cc3)C2)c1 (racemic),31 nM
7,COc1ccc(CN2CCC(=O)C(C(c3ccc(F)cc3)c3ccc(F)cc3)C2)cc1 (racemic),77 nM
8,O=C1CCN(Cc2ccccc2C(F)(F)F)CC1C(c1ccc(F)cc1)c1ccc(F)cc1 (racemic),4.9 nM
9,O=C1CCN(Cc2cccc(C(F)(F)F)c2)CC1C(c1ccc(F)cc1)c1ccc(F)cc1 (racemic),270 nM
10,O=C1CCN(Cc2ccc(C(F)(F)F)cc2)CC1C(c1ccc(F)cc1)c1ccc(F)cc1 (racemic),220 nM
11,O=C1CCN(Cc2ccccc2F)CC1C(c1ccc(F)cc1)c1ccc(F)cc1 (racemic),46 nM
12,N#Cc1ccccc1CN1CCC(=O)C(C(c2ccc(F)cc2)c2ccc(F)cc2)C1 (racemic),6.1 nM
13,O=C1CCN(Cc2ccccc2[N+](=O)[O-])CC1C(c1ccc(F)cc1)c1ccc(F)cc1 (racemic),18 nM
14,O=C1CCN(Cc2ccccc2-c2ccccc2)CC1C(c1ccc(F)cc1)c1ccc(F)cc1 (racemic),14 nM
15,COc1cccc(CN2CCC(=O)C(C(c3ccc(F)cc3)c3ccc(F)cc3)C2)c1OC (racemic),55 nM
16,COc1ccc(CN2CCC(=O)C(C(c3ccc(F)cc3)c3ccc(F)cc3)C2)c(OC)c1 (racemic),9.5 nM
17,COc1ccc(OC)c(CN2CCC(=O)C(C(c3ccc(F)cc3)c3ccc(F)cc3)C2)c1 (racemic),3.1 nM
18,COc1cccc(OC)c1CN1CCC(=O)C(C(c2ccc(F)cc2)c2ccc(F)cc2)C1 (racemic),2.3 nM
19,COc1ccc(F)cc1CN1CCC(=O)C(C(c2ccc(F)cc2)c2ccc(F)cc2)C1 (racemic),4 nM
20,COc1ccc(Br)cc1CN1CCC(=O)C(C(c2ccc(F)cc2)c2ccc(F)cc2)C1 (racemic) [listing 2 of 2 here],1.1 nM
21,COc1ccc(OC(F)(F)F)cc1CN1CCC(=O)C(C(c2ccc(F)cc2)c2ccc(F)cc2)C1 (racemic),0.81 nM
22,COc1ccc([N+](=O)[O-])cc1CN1CCC(=O)C(C(c2ccccc2)c2ccccc2)C1 (racemic),2.6 nM
23,COc1ccc(NC(C)=O)cc1CN1CCC(=O)C(C(c2ccccc2)c2ccccc2)C1 (racemic),15 nM
24,COc1ccc(N)cc1CN1CCC(=O)C(C(c2ccccc2)c2ccccc2)C1 (racemic),5.9 nM
25,"COc1ccc(Br)cc1CN1CCC(=O)C(C(c2ccc(F)cc2)c2ccc(F)cc2)C1 (single isomer, unassigned; (+))",1.5 nM
